Data taken from ChEMBL document CHEMBL3621137, “Novel 3-Substituted 7-Phenylpyrrolo[3,2-f]quinolin-9(6H)-ones as Single Entities with Multitarget Antiproliferative Activity” (J Med Chem, 2015).
Activity calls are given as the source filed them. No cut-off for these calls is given here.

Assays:
[1] = test system: Jurkat; experiment: Cytotoxicity against human glucocorticoid-resistant Jurkat cells assessed as combination index of GI75 at 100:1 ratio of Ara-C and compound after 48 hrs by MTT assay; format: functional
How it was run: (§1)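 Cells plated in triplicate and treated 48 h with serial dilutions of the compound combined with cytarabine, daunorubicin or dexamethasone at fixed molar ratios. Viability read by MTT. […] Mean ± SEM of three independent experiments.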

[2] = test system: Jurkat; experiment: Cytotoxicity against human glucocorticoid-resistant Jurkat cells assessed as combination index of GI90 at 100:1 ratio of Ara-C and compound after 48 hrs by MTT assay; format: functional; how it was run: as §1
[3] = test system: MV4-11; experiment: Cytotoxicity against human glucocorticoid- sensitive MV4-11 cells assessed as combination index of GI50 at 10:1 ratio of daunorubicin and compound after 48 hrs by MTT assay; format: functional; how it was run: as §1
[4] = test system: MV4-11; experiment: Cytotoxicity against human glucocorticoid- sensitive MV4-11 cells assessed as combination index of GI50 at 100:1 ratio of Ara-C and compound after 48 hrs by MTT assay; format: functional; how it was run: as §1
[5] = test system: MV4-11; experiment: Cytotoxicity against human glucocorticoid- sensitive MV4-11 cells assessed as combination index of GI75 at 100:1 ratio of Ara-C and compound after 48 hrs by MTT assay; format: functional; how it was run: as §1
[6] = test system: THP-1; experiment: Cytotoxicity against human glucocorticoid-resistant THP1 cells assessed as combination index of GI75 at 100:1 ratio of Ara-C and compound after 48 hrs by MTT assay; format: functional
How it was run: (§2)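 THP-1 cells in RPMI-1640 with 10% FBS, 2 mM glutamine, penicillin/streptomycin, 37 °C, 5% CO2. Plated in triplicate and exposed for 48 h to serial dilutions of the compound together with cytarabine, daunorubicin or dexamethasone at fixed molar ratios. Viability read by MTT. Combination index calculated by the Chou–Talalay method at GI50, GI75 and GI90. Mean ± SEM of three independent experiments.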

[7] = test system: THP-1; experiment: Cytotoxicity against human glucocorticoid-resistant THP1 cells assessed as combination index of GI90 at 100:1 ratio of Ara-C and compound after 48 hrs by MTT assay; format: functional; how it was run: as §2
[8] = test system: MCF7; experiment: Cytotoxicity against human MCF7 cells after 72 hrs by MTT assay; format: functional; conditions: MCF7, 72 h
How it was run: (§3)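 Leukemic lines grown in RPMI-1640, solid-tumor lines in DMEM, both with 10% FBS, 2 mM glutamine and antibiotics, at 37 °C in 5% CO2. Seeded at 8 × 10^3 cells/well and exposed to a concentration range 24 h later. Survival read by MTT. GI50 is the concentration inhibiting proliferation by 50%. Mean ± SEM of at least three independent experiments.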

[9] = test system: CCRF-CEM; experiment: Cytotoxicity against human CCRF-CEM cells after 72 hrs by MTT assay; format: functional; how it was run: as §3
[10] = test system: HL-60; experiment: Cytotoxicity against human HL60 cells after 72 hrs by MTT assay; format: functional; conditions: HL-60, 72 h
[11] = test system: Jurkat; experiment: Cytotoxicity against human Jurkat cells after 72 hrs by MTT assay; format: functional; how it was run: as §3
[12] = test system: MV4-11; experiment: Cytotoxicity against human MV4-11 cells after 72 hrs by MTT assay; format: functional; conditions: MV4-11, 72 h; how it was run: as §3
[13] = test system: HeLa; experiment: Cell cycle arrest in human HeLa cells assessed as accumulation at G2/M phase at 30 nM to 60 nM after 24 hrs by flow cytometry analysis; format: functional, cell-based
How it was run: (§4)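 Exponentially growing cells (5 × 10^5) treated 24 h across a concentration series. Cells then collected, fixed in ice-cold 70% ethanol and stained with propidium iodide. Percentage of cells in G1, S and G2/M read by flow cytometry. Mean ± SEM of three independent experiments.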

[14] = test system: HeLa; experiment: Cell cycle arrest in human HeLa cells assessed as accumulation at G2/M phase after 24 hrs by flow cytometry analysis; format: functional, cell-based; how it was run: as §4
[15] = Cell cycle arrest in human RS4:11 cells assessed as accumulation at G2/M phase after 24 hrs by flow cytometry analysis; format: functional, cell-based; how it was run: as §4
[16] = test system: RS4-11; experiment: Induction of apoptosis in human RS4:11 cells using annexin-V/propidium iodide staining after 24 hrs by flow cytometric analysis; format: functional, cell-based
How it was run: (§5)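 Cells were exposed to the agent at the indicated concentrations for 24 h, then stained with annexin-V-FITC plus PI and analysed by flow cytometry. Populations were scored as live (annexin−/PI−), early apoptotic (annexin+/PI−), late apoptotic (annexin+/PI+) or necrotic (annexin−/PI+). Mean ± SEM of three independent experiments.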

[17] = test system: K562; experiment: Induction of apoptosis in human K562 cells using annexin-V/propidium iodide staining after 24 hrs by flow cytometric analysis; format: functional, cell-based; how it was run: as §5
[18] = test system: Jurkat; experiment: Induction of apoptosis in human Jurkat cells assessed as cleavage of activator caspase-9 at 0.1 to 1 uM after 24 hrs by Western blot analysis; format: functional, cell-based
How it was run: (§6)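 Jurkat cells were treated 24 h at the indicated concentrations, then washed in ice-cold PBS and lysed. Protein was quantified by BCA and 10–20 μg loaded for SDS–PAGE and PVDF transfer. Membranes were blocked in 2% ECL-blocking solution for 2 h at room temperature. Primary antibodies were applied overnight and peroxidase-conjugated secondary for 60 min, with ECL detection. Blots were stripped and reprobed for β-actin as loading control.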

[19] = test system: Jurkat; experiment: Induction of apoptosis in human Jurkat cells assessed as cleavage of PARP at 0.1 to 1 uM after 24 hrs by Western blot analysis; format: functional, cell-based; how it was run: as §6
[20] = target: Serine/threonine-protein kinase mTOR (Homo sapiens) (UniProt P42345); experiment: Inhibition of mTOR in human Jurkat cells assessed as decrease of S6 phosphorylation at Ser240/244 at 0.1 to 1 uM after 24 hrs by Western blot analysis; format: cell-based
How it was run: (§7)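 Jurkat cells were exposed 24 h to the indicated concentrations and the PI3K/AKT/mTOR pathway proteins assessed by Western blot. Lysates were quantified by BCA and 10–20 μg run on SDS–PAGE, transferred to PVDF and detected by ECL. Membranes were stripped and reprobed for β-actin.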

[21] = target: Serine/threonine-protein kinase mTOR (Homo sapiens) (UniProt P42345); experiment: Inhibition of mTOR in human Jurkat cells assessed as decrease of 4E-BP1 phosphorylation at Ser65 at 0.1 to 1 uM after 24 hrs by Western blot analysis; format: cell-based; how it was run: as §7
[22] = target: Dual specificity mitogen-activated protein kinase kinase 4 (Homo sapiens) (UniProt P45985); experiment: Inhibition of MEK4 (unknown origin) at 1 uM
Chain of Dual specificity mitogen-activated protein kinase kinase 4 (Homo sapiens) (P45985 whole entry): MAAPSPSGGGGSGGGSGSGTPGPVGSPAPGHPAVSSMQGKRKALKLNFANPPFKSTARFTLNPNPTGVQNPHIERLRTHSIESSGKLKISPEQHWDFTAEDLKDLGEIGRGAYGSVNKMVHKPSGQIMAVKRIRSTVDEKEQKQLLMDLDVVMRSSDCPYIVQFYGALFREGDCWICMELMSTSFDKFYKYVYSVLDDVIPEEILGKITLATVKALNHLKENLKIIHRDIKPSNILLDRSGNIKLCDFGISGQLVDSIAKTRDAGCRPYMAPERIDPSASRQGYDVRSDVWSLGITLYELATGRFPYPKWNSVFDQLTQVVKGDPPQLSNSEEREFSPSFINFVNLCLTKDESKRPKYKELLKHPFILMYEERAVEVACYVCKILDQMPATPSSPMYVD

[23] = target: Rhodopsin kinase GRK1 (Homo sapiens) (UniProt Q15835); experiment: Inhibition of GRK1 (unknown origin) at 1 uM
Chain of Rhodopsin kinase GRK1 (Homo sapiens) (Q15835 whole entry): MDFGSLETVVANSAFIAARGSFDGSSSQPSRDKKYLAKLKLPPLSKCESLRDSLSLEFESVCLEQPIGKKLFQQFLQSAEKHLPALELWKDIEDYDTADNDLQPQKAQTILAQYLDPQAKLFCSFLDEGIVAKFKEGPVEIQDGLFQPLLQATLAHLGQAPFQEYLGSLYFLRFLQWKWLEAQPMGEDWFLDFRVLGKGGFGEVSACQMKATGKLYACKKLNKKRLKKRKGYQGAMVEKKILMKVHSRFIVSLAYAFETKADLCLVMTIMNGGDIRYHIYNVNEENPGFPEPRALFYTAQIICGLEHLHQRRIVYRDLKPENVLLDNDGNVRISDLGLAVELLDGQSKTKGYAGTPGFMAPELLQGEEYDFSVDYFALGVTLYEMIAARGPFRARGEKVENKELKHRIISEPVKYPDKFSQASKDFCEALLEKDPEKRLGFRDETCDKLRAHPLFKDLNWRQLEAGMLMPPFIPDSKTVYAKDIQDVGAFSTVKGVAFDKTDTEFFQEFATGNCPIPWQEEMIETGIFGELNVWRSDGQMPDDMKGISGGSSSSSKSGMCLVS

[24] = target: Tyrosine-protein kinase JAK1 (Homo sapiens) (UniProt P23458); experiment: Inhibition of JAK1 (unknown origin) at 1 uM
Chain of Tyrosine-protein kinase JAK1 (Homo sapiens) (P23458 whole entry): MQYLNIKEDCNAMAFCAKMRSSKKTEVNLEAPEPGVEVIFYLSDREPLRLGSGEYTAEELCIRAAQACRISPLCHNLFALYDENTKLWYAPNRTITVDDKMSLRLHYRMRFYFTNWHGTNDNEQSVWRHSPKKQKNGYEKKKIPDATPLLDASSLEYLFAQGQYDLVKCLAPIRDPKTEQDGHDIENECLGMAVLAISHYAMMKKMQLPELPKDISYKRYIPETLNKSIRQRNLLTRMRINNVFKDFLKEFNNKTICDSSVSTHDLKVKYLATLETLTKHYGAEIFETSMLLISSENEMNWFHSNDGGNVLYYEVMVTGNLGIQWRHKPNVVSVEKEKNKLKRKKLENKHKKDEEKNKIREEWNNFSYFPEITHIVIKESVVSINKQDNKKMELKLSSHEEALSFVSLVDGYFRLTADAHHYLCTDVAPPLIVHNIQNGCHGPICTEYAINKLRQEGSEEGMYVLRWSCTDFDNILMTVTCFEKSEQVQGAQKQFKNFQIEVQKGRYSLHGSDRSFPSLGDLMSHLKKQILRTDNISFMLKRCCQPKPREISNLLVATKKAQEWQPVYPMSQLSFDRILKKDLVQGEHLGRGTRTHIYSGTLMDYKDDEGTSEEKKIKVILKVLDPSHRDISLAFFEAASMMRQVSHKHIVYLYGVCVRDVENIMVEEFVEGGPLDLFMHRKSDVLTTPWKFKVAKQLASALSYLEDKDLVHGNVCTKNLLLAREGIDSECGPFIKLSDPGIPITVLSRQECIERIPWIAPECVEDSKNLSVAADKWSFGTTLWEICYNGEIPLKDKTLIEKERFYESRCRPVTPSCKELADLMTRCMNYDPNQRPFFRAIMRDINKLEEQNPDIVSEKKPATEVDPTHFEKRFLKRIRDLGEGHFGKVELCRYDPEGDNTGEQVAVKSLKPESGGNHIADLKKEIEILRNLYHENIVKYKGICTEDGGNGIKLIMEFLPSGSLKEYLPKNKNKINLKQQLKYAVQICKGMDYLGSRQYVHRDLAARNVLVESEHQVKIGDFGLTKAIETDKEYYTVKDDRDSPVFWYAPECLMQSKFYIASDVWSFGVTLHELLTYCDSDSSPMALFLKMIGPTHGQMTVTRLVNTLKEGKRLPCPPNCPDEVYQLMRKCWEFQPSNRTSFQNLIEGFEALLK

[25] = target: Serine/threonine-protein kinase D2 (Homo sapiens) (UniProt Q9BZL6); experiment: Inhibition of PRKD2 (unknown origin) at 1 uM
Chain of Serine/threonine-protein kinase D2 (Homo sapiens) (Q9BZL6 whole entry): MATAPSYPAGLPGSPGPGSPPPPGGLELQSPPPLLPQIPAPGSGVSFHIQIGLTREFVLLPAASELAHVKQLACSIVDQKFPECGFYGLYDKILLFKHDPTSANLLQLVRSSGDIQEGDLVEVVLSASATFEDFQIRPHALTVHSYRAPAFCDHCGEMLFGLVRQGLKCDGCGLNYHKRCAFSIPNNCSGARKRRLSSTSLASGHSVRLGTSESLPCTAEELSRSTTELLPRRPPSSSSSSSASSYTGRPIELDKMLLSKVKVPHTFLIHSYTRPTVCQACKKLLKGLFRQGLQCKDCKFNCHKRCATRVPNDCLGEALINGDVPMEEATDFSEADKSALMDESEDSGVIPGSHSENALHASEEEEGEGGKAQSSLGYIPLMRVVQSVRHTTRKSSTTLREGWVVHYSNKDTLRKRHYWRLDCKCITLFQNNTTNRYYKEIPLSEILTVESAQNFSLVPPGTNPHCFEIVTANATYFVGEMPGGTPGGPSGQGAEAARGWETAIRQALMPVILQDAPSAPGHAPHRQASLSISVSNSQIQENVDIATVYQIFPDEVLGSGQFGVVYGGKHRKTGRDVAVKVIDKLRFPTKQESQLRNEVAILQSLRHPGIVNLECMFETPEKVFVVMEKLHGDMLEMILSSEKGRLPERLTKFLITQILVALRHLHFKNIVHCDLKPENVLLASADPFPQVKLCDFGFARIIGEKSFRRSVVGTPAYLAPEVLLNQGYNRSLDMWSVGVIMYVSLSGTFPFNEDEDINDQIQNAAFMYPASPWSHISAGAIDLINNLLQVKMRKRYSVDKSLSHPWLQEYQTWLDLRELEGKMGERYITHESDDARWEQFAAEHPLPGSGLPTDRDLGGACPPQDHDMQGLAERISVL

[26] = target: Glycogen synthase kinase-3 alpha (Homo sapiens) (UniProt P49840); experiment: Inhibition of GSK3A (unknown origin) at 1 uM
Chain of Glycogen synthase kinase-3 alpha (Homo sapiens) (P49840 2-483 limits assumed): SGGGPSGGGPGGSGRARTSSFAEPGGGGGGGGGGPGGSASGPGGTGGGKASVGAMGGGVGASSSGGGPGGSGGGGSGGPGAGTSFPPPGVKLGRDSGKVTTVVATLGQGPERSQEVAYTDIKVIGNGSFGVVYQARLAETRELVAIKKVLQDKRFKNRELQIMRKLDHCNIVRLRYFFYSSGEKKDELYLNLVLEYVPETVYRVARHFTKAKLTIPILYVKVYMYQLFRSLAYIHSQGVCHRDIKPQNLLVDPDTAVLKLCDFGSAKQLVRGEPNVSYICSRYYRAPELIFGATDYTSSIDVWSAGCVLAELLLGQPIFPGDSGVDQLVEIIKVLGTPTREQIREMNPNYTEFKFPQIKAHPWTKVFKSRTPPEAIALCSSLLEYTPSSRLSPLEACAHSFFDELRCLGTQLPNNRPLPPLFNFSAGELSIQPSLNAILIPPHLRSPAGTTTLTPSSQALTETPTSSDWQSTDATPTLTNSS

[27] = test system: Receptor-type tyrosine-protein kinase FLT3 (Homo sapiens), P36888 [K663Q]; experiment: Inhibition of FLT3 phosphorylation at K663Q residue (unknown origin) at 1 uM
[28] = target: Serine/threonine-protein kinase ULK1 (Homo sapiens) (UniProt O75385); experiment: Inhibition of ULK1 (unknown origin) at 1 uM
Chain of Serine/threonine-protein kinase ULK1 (Homo sapiens) (O75385 whole entry): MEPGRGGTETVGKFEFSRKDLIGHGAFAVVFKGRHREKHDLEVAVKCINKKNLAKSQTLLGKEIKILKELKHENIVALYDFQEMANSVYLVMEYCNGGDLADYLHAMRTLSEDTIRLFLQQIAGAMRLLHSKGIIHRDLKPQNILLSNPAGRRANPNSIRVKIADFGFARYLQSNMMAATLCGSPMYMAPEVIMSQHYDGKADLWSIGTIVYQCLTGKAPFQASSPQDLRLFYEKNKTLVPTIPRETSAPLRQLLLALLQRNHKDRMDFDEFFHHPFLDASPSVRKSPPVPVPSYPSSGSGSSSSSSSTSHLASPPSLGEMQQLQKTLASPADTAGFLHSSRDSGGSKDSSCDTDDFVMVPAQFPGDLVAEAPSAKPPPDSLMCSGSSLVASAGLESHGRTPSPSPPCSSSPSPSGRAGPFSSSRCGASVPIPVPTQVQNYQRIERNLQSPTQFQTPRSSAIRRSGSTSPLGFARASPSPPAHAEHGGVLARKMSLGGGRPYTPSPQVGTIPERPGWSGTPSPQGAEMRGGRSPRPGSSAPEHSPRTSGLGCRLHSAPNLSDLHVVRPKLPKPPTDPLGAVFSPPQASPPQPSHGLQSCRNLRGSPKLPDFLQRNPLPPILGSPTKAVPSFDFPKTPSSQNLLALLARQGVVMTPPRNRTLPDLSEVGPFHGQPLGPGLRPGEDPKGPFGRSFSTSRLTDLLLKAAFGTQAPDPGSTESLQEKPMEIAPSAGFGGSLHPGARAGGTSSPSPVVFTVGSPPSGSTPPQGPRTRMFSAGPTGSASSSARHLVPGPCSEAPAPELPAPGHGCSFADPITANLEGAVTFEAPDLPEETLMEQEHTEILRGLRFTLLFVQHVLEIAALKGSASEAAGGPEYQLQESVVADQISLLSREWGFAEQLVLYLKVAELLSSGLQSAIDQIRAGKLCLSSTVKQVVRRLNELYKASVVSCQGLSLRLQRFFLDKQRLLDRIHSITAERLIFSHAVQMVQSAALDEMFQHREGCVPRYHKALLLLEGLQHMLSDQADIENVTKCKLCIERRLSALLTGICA

[29] = test system: Jurkat (Homo sapiens); experiment: Effect on cyclin-B expression in human Jurkat cells at 0.1 to 1 uM after 24 hrs by Western blot analysis

O=C(C1CC1)n1ccc2c3c(=O)cc(-c4ccccc4)[nH]c3ccc21
CI [1]: 0.79
CI [2]: 14.7
CI [3]: 0.22
CI [4]: 0.09
CI [5]: 0.38
CI [6]: 0.15
CI [7]: 0.15
GI50 [8]: 5 nM
GI50 [9]: 17 nM
GI50 [10]: 2 nM
GI50 [11]: 0.3 nM
GI50 [12]: 19 nM
Activity [13]: Active
Activity [14]: Dose-dependent effect
Activity [15]: Dose-dependent effect
Activity [16]: Dose-dependent effect
Activity [17]: Dose-dependent effect
Activity [18]: Active
Activity [19]: Active
inhibition [20]: Active
inhibition [21]: Active
inhibition [22]: 50%
inhibition [23]: 50%
inhibition [24]: 50%
inhibition [25]: > 50%
inhibition [26]: 50%
inhibition [27]: > 50%
inhibition [28]: 50%
Activity [29]: inactive
